Results on 17 compounds are retold here after PubChem BioAssay.

Assay [1] in a line: hit retest on RPL19A-GFP reporter strain – cell-based, S. cerevisiae, flow cytometry, cherry picks, mother/daughter gates, confirmation (AID 2270;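 active means GFP response below 50% of the DMSO control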). The conditions noted are these: 3 h, at 10 µM, stronger effect = lower value, 100 = same GFP as DMSO wells.
Assay [2] is described as follows: yeast TOR pathway reporter LAP4-GFP change – cell-based, cherry picks, flow cytometry, mother/daughter gates, confirmation (AID 2271;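 active means GFP response above 150% of the DMSO control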;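 further: ratio of sample to DMSO plate mean so 100% equals DMSO level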). As to conditions: S. cerevisiae LAP4-GFP strain, 3 h, at 10 µM, stronger effect = higher value, 100 means same as DMSO control. The essentials:
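Test system: GFP-fusion yeast strain. Medium: synthetic complete (SC) yeast growth medium. Timing: 3 h treatment at 30 °C with rotation. Measured by: GFP by flow cytometry. Control set: positive rapamycin (400 ng/mL), negative DMSO.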
In general terms: A flow cytometer gives signals particle by particle.

A short description of assay [3]: TOR pathway reporter MEP2-GFP, retest of hits – S. cerevisiae, flow cytometry GFP, cherry picks, confirmation (AID 2272;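 active means GFP response above 150% of the DMSO control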;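 further: ratio of well signal to plate DMSO mean so 100% equals DMSO level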). As to conditions: S. cerevisiae MEP2-GFP strain, 3 h, at 10 µM, stronger effect = higher value.
Assay [4] in a line: yeast AGP1-GFP fluorescence change, single-dose – cell-based, flow cytometry, S. cerevisiae, cherry picks, confirmation (AID 2273).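 Further: median GFP channel fluorescence over the whole cell population gate.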 As to conditions: S. cerevisiae AGP1-GFP strain, 3 h, at 10 µM.
A short description of assay [5]: TOR pathway CIT2 reporter hit retest – S. cerevisiae, GFP fusion, cherry picks, mother/daughter gates, confirmation (AID 2274). As to conditions: S. cerevisiae CIT2-GFP strain, flow cytometry, 3 h, at 10 µM, stronger effect = higher value.
[6] abbreviates: measured here: daughter cell gate.
Setting [7] is: measured here: mother cell gate.
[8] abbreviates: measured here: daughter cell gate response.
Setting [9] is: measured here: mother cell gate response.

Active and inactive are the calls of the source.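 How the source made its calls, unless noted: active means GFP response above 150% of the DMSO level; inconclusive means fewer than 70 events counted for a yeast strain; inactive means the rest.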

Consider `Cc1ccc(C(=O)Sc2cccccc2=O)cc1`, for which the GFP response vs DMSO in assay [1] is 101% (inactive); in assay [1] (setting [6]) it was 99.4%; in assay [1] (setting [7]), 99%; in assay [3], 132% (inactive). Further, the GFP response relative to DMSO was 313% (active) in assay [2], 281% in assay [2] (setting [8]) and 315% in assay [2] (setting [9]). Besides, the GFP response, % of DMSO was 104% (inactive) in assay [4], 90.9% (inactive) in assay [5], 93.7% in assay [5] (setting [6]) and 84.8% in assay [5] (setting [7]).
For the compound `Cc1c(Br)c(O)c(Br)c2sc(=O)oc12`, the GFP response vs DMSO in assay [1] was 96.2% (inactive); in assay [1] (setting [6]), 101%; in assay [1] (setting [7]), 94.2%; in assay [3], 105% (inactive). In addition, the GFP response relative to DMSO is 125% (inactive) in assay [2], 123% in assay [2] (setting [8]) and 129% in assay [2] (setting [9]). Besides, the GFP response, % of DMSO in assay [4] was 101% (inactive); in assay [5], 97.3% (inactive); in assay [5] (setting [6]), 101%; in assay [5] (setting [7]) it was 94.4%.
Regarding `CC(NC(=O)C1CCC(CNS(=O)(=O)c2ccccc2)CC1)c1ccccc1` (configuration not stated), the GFP response vs DMSO is 101% (inactive) in assay [1], 102% in assay [1] (setting [6]), 101% in assay [1] (setting [7]) and 104% (inactive) in assay [3]. Further, the GFP response relative to DMSO was 100% (inactive) in assay [2], 102% in assay [2] (setting [8]) and 99.5% in assay [2] (setting [9]). The GFP response, % of DMSO was 107% (inactive) in assay [4], 99.3% (inactive) in assay [5], 100% in assay [5] (setting [6]) and 96.8% in assay [5] (setting [7]).
Take `c1ccc(CSc2ccc(-c3ccccn3)nn2)cc1`: the GFP response vs DMSO was 101% (inactive) in assay [1], 97.1% in assay [1] (setting [6]), 91.9% in assay [1] (setting [7]) and 114% (inactive) in assay [3]. Moreover, the results for the GFP response relative to DMSO in assay [2], in assay [2] (setting [8]) and in assay [2] (setting [9]) were 108% (inactive), 104% and 106%, respectively. For the same compound, the GFP response, % of DMSO was 96.7% (inactive) in assay [4], 97.3% (inactive) in assay [5], 97.4% in assay [5] (setting [6]) and 93.2% in assay [5] (setting [7]).
`Clc1ccc(Nc2ncnc3ccc(Br)cc23)cc1`: the GFP response vs DMSO in assay [1] is 98.4% (inactive); in assay [1] (setting [6]), 89.5%; in assay [1] (setting [7]), 99%; in assay [3], 95.4% (inactive). In addition, the GFP response relative to DMSO was 122% (inactive) in assay [2], 102% in assay [2] (setting [8]) and 124% in assay [2] (setting [9]). Further, the GFP response, % of DMSO was 86.2% (inactive) in assay [4], 86.3% (inactive) in assay [5], 83.5% in assay [5] (setting [6]) and 84% in assay [5] (setting [7]).
Turning to `N#C/C(=C\c1ccc(N2CCOCC2)o1)c1ccccc1`, the GFP response vs DMSO was 98.2% (inactive) in assay [1], 97.3% in assay [1] (setting [6]), 98.5% in assay [1] (setting [7]) and 104% (inactive) in assay [3]. Besides, the GFP response relative to DMSO is 102% (inactive) in assay [2], 102% in assay [2] (setting [8]) and 103% in assay [2] (setting [9]). Besides, the GFP response, % of DMSO in assay [4] was 93.8% (inactive); in assay [5] it was 104% (inactive); in assay [5] (setting [6]) it was 104%; in assay [5] (setting [7]), 103%.
Take `O=C(CCCCCN1C(=O)c2cccc3cccc(c23)C1=O)N1CCOCC1`: the GFP response vs DMSO in assay [1] is 102% (inactive); in assay [1] (setting [6]), 101%; in assay [1] (setting [7]) it was 102%; in assay [3] it was 99% (inactive). Also, the values for the GFP response relative to DMSO in assay [2], in assay [2] (setting [8]) and in assay [2] (setting [9]) were 102% (inactive), 101% and 103%, respectively. Also, the GFP response, % of DMSO was 99.8% (inactive) in assay [4], 103% (inactive) in assay [5], 101% in assay [5] (setting [6]) and 103% in assay [5] (setting [7]).
With `Cc1ccc(C2=NN(S(C)(=O)=O)C(c3ccc4nccnc4c3)C2)cc1` (configuration not stated), the GFP response vs DMSO in assay [1] is 98.6% (inactive); in assay [1] (setting [6]), 99.4%; in assay [1] (setting [7]), 97.6%; in assay [3], 100% (inactive). The values for the GFP response relative to DMSO in assay [2], in assay [2] (setting [8]) and in assay [2] (setting [9]) were 101% (inactive), 101% and 99.3%, respectively. The GFP response, % of DMSO was 96.8% (inactive) in assay [4], 101% (inactive) in assay [5], 103% in assay [5] (setting [6]) and 99.7% in assay [5] (setting [7]).
On to `CN1c2ccsc2/C(=N/Nc2ccc(F)cc2)CS1(=O)=O`, for which the GFP response vs DMSO is 99.2% (inactive) in assay [1], 99.6% in assay [1] (setting [6]), 99% in assay [1] (setting [7]) and 114% (inactive) in assay [3]. Further, the GFP response relative to DMSO in assay [2] was 134% (inactive); in assay [2] (setting [8]), 130%; in assay [2] (setting [9]), 134%. Further, the GFP response, % of DMSO is 103% (inactive) in assay [4], 109% (inactive) in assay [5], 108% in assay [5] (setting [6]) and 109% in assay [5] (setting [7]).
`CCCCn1c(-c2csc3c2CCCC3)n[nH]c1=S`: the GFP response vs DMSO in assay [1] was 91.5% (inactive); in assay [1] (setting [6]) it was 88.2%; in assay [1] (setting [7]), 94.1%; in assay [3], 93.3% (inactive). The results for the GFP response relative to DMSO in assay [2], in assay [2] (setting [8]) and in assay [2] (setting [9]) were 122% (inactive), 117% and 128%, respectively. Besides, the GFP response, % of DMSO in assay [4] was 95.6% (inactive); in assay [5] it was 80.6% (inactive); in assay [5] (setting [6]), 77.9%; in assay [5] (setting [7]), 80.5%.
`CCOC(=O)c1sc(NC(=O)c2ccco2)nc1-c1ccccc1`: the GFP response vs DMSO is 97.8% (inactive) in assay [1], 96.4% in assay [1] (setting [6]), 96.7% in assay [1] (setting [7]) and 103% (inactive) in assay [3]. Further, the GFP response relative to DMSO in assay [2] is 96.5% (inactive); in assay [2] (setting [8]), 94.4%; in assay [2] (setting [9]), 98.4%. In addition, the GFP response, % of DMSO is 100% (inactive) in assay [4], 98.6% (inactive) in assay [5], 97.6% in assay [5] (setting [6]) and 99.3% in assay [5] (setting [7]).
Turning to `Cc1cc(O)c(C(=O)/C=C/c2ccccc2)c(=O)o1`, the GFP response vs DMSO in assay [1] is 97.6% (inactive); in assay [1] (setting [6]) it was 101%; in assay [1] (setting [7]) it was 96.1%; in assay [3], 100% (inactive). In addition, the results for the GFP response relative to DMSO in assay [2], in assay [2] (setting [8]) and in assay [2] (setting [9]) were 144% (inactive), 139% and 148%, respectively. The GFP response, % of DMSO in assay [4] was 97% (inactive); in assay [5] it was 96.5% (inactive); in assay [5] (setting [6]), 99.7%; in assay [5] (setting [7]) it was 95.5%.
As for `O=C(Oc1oc(-c2ccco2)nc1C=Nc1ccccc1)c1ccoc1`, the GFP response vs DMSO in assay [1] is 99.6% (inactive); in assay [1] (setting [6]) it was 99.8%; in assay [1] (setting [7]) it was 96.9%; in assay [3], 108% (inactive). For the same compound, the GFP response relative to DMSO was 198% (active) in assay [2], 172% in assay [2] (setting [8]) and 198% in assay [2] (setting [9]). Further, the GFP response, % of DMSO in assay [4] is 98.2% (inactive); in assay [5], 98.6% (inactive); in assay [5] (setting [6]) it was 103%; in assay [5] (setting [7]), 91.5%.
As for `Cc1cc(C)c(S(C)(=O)=O)c(S(=O)(=O)c2ccc(Cl)cc2)n1`, the GFP response vs DMSO in assay [1] was 100% (inactive); in assay [1] (setting [6]), 100%; in assay [1] (setting [7]), 100%; in assay [3], 98.3% (inactive). In addition, the results for the GFP response relative to DMSO in assay [2], in assay [2] (setting [8]) and in assay [2] (setting [9]) were 99.2% (inactive), 97.6% and 99.3%, respectively. In addition, the GFP response, % of DMSO in assay [4] was 100% (inactive); in assay [5] it was 103% (inactive); in assay [5] (setting [6]), 103%; in assay [5] (setting [7]), 101%.
For `O=C(O)C1CCN(S(=O)(=O)c2ccc(Oc3ccccc3)cc2)CC1`, the GFP response vs DMSO was 98% (inactive) in assay [1], 98.3% in assay [1] (setting [6]), 98.8% in assay [1] (setting [7]) and 104% (inactive) in assay [3]. In addition, the GFP response relative to DMSO in assay [2] was 97.7% (inactive); in assay [2] (setting [8]), 97.9%; in assay [2] (setting [9]) it was 96.5%. Also, the GFP response, % of DMSO in assay [4] is 96.7% (inactive); in assay [5] it was 99.3% (inactive); in assay [5] (setting [6]), 100%; in assay [5] (setting [7]), 98%.
For `Cc1ccc(NCN2C(=O)C3C4C=CC(C4)C3C2=O)cc1` (configuration not stated), the GFP response vs DMSO in assay [1] was 96.4% (inactive); in assay [1] (setting [6]) it was 97%; in assay [1] (setting [7]) it was 98.1%; in assay [3] it was 97.5% (inactive). For the same compound, the GFP response relative to DMSO in assay [2] is 95.3% (inactive); in assay [2] (setting [8]) it was 93.6%; in assay [2] (setting [9]), 96.5%. The GFP response, % of DMSO was 98.4% (inactive) in assay [4], 102% (inactive) in assay [5], 102% in assay [5] (setting [6]) and 100% in assay [5] (setting [7]).
With `Nc1cc(N)nc(SCC(=O)N2CCc3ccccc32)n1`, the GFP response vs DMSO in assay [1] was 100% (inactive); in assay [1] (setting [6]), 101%; in assay [1] (setting [7]), 99.7%; in assay [3], 105% (inactive). Also, the GFP response relative to DMSO is 97.9% (inactive) in assay [2], 97.6% in assay [2] (setting [8]) and 96.1% in assay [2] (setting [9]). Moreover, the GFP response, % of DMSO in assay [4] is 98.5% (inactive); in assay [5], 101% (inactive); in assay [5] (setting [6]) it was 101%; in assay [5] (setting [7]), 101%.
